In publication PMC10783423 (Medicine, 2024):
Ends that are not written are not given here.

Each substance was assayed against Human thrombin (Homo sapiens, UniProt P00734) (assay: Thrombin inhibitory assay with chromogenic substrate S-2238).
Type: biochemical
Summary of the method: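 Human thrombin (2 U/mL working solution) premixed with test peptide at a range of concentrations. Chromogenic substrate S-2238 (1 mM solution) then added; blanks received buffer instead. All components were in 50 mM Tris-HCl, pH 7.5. Reaction ran 5 min at 37°C, with absorbance read at 375 nm. IC50 was taken as the peptide concentration giving 50% thrombin inhibition.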

Compared with FASRW [P5], SLVTKVS [SLVTKVS] is 1600-fold higher in IC50: 2.67 µM for the first, 4350 µM for the second. The first is the more potent here.

Going from AEGYA [P1] to EVVNQ [P2], the IC50 rises from 0.53 µM to 4.35 µM (8.2-fold). The first is the more potent here.

Going from FFQQSGG [FFQQSGG] to FVEIQAL [FVEIQAL], the IC50 falls from 2670 µM to 530 µM (5-fold).
